# Source: PubChem BioAssay (Broad Institute)
# PDI turbidity = blocks human protein disulfide isomerase activity; hit rate 0.052% among 350,000; PDI insulin aggregation turbidity, A650, 90 min; P07237; inhibition, % at 10 µM;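 active = mean inhibition across replicates of 30% or more, whatever share of single replicates reach that level; inconclusive = mean inhibition below 30% while every single replicate reaches 30%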
# ERp5 block = inhibitors of human ERp5; ERp5 insulin aggregation, absorbance 650 nm, 90 min; AID 651711; inhibition, % at 9.99 µM; Q15084; hit rate 0.05% among 350,000;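 active = mean replicate inhibition above about 25%, with every replicate also reaching it, limit read from the data, passing the limit was not always enough; inconclusive = only one of those two criteria met; inactive = neither criterion met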
# Target sequence (Q15084 whole entry, looked up): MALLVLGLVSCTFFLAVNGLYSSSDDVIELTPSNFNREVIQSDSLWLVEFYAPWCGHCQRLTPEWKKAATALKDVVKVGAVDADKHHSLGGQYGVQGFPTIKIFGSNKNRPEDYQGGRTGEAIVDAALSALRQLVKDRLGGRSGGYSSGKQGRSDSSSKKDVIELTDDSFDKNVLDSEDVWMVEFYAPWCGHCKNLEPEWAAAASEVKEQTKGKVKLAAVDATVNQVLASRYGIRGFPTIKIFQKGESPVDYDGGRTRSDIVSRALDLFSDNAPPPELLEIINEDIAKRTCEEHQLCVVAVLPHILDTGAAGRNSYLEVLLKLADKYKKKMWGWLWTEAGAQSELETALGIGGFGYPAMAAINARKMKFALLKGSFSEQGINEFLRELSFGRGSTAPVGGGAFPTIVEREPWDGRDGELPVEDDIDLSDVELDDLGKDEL
# DENV2 CPE = inhibitors of DENV2 cytopathic effect; DENV2-infected cells, cytopathic effect rescue, plate reader; CPE inhibition, % at 9.99 µM; hit rate 1.7% among 350,000; AID 651640; in the data active = CPE inhibition above about 20%, passing the limit was not always enough; inconclusive = no clear call, values can overlap the other calls; tested in BHK-21 cells;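 note: 0% = median of neutral control wells and 100% = median of positive control wells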
# C2C12 statin = suppression of simvastatin myotoxicity; hit rate 0.78% among 330,000; C2C12 myotubes + simvastatin, ATP luminescence, 48 h; scaled: DMSO 0, geranylgeraniol control 100; rescue of ATP level, % at 7.49 µM;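 active = mean ATP rescue above about 67%, or every replicate alone reaching that limit, limit read from the data, passing the limit was not always enough; inconclusive = no clear call, values can overlap the other calls; inactive = mean under the limit and some replicate under it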;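 note: myotubes were challenged with 10 µM simvastatin during compound exposure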
# CFTR F508del cor = CFTR F508del correction in bronchial cells | CFBE cells, YFP halide quenching; stimulated with forskolin plus potentiator P3; % fluorescence drop versus neutral controls | activity (quench increase), % at 7.58 µM | hit rate 0.36% among 350,000;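 active = mean added fluorescence quench of at least 8% versus neutral control, with both replicates also reaching 8%; inconclusive = only one of the mean or replicate conditions met; inactive = mean below 8% and not both replicates reaching 8%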;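 note: cells transiently co-express mutant CFTR-F508del with the halide-sensitive YFP; corrector assay measuring rescue of mutant channel to the surface after 24 h compound exposure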
# Cneo AK release = causes C. neoformans cell lysis; AID 651654; adenylate kinase release luminescence, 4 h; normalised: neutral wells 0, clomiphene wells 100; lysis activity, % at 15 µM; hit rate 0.2% among 360,000;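 active = mean lysis activity across replicates of at least 80%, whatever share of replicates individually reach that level; inactive = mean lysis activity below 80%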
#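 Material – Cryptococcus neoformans yeast cells · Quantity – 5 × 10^6 yeast cells/mL · Buffer or medium – YPD medium · Compound – single dose · Timing – 4 h static compound exposure, 37 °C, read 1 h post-reagent · Signal – adenylate kinase release luminescence · Read-out basis – lysis from increased AK signal · Benchmarks – Clomiphene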
# An asterisk follows results filed as active; ? = inconclusive; / = no result given. Only some compounds are listed: those with a hit (about 2.3% of all), similar ones and a draw of the others.
SMILES,PDI turbidity,ERp5 block,DENV2 CPE,C2C12 statin,CFTR F508del cor,Cneo AK release
COc1cc2c(C(=O)NCCCN3CCN(c4cccc(Cl)c4)CC3)cn(C)c(=O)c2cc1OC,-2.8,/,/,121.6*,/,1.0
CC(C)C#Cc1ccc([C@@H]2[C@H](CO)N3CCCCN(C(=O)c4ccc5c(c4)OCO5)C[C@@H]23)cc1,/,?,-3.7,/,-0.7,110.9*
C[C@H](CO)N1C[C@H](C)[C@H](CN(C)Cc2ccncc2)Oc2ccc(NS(=O)(=O)c3ccc(Cl)cc3)cc2C1=O,/,-4.1,2.3,6.1,0.4,-1.7
CCC(=O)N(C)C[C@H]1Oc2cc(C#CC(C)(C)O)ccc2S(=O)(=O)N([C@H](C)CO)C[C@H]1C,/,-4.3,-1.9,12.6,-0.4,1.1
CCC(=O)N1C[C@H](C)[C@@H](OC)CN(C)C(=O)c2ccc(NC(=O)c3cc(C)on3)cc2OC[C@H]1C,/,/,/,2.5,2.1,48.8
CC(=O)NC[C@H]1[C@@H](c2ccc(C3=CCCCC3)cc2)[C@@H](CO)N1C(=O)NC(C)C,/,/,54.9*,-10.1,-2.4,-0.3
O=C1CC(c2cccs2)c2cc3c(cc2N1)OCO3 (stereo not given),4.3,/,/,116.1*,/,-7.0
Cc1ccc(S(=O)(=O)N(C)C[C@H]2Oc3c(NC(=O)CCCCCC(=O)Nc4ccccc4N)cccc3C(=O)N([C@@H](C)CO)C[C@H]2C)cc1,/,9.2,?,/,-1.4,/
CCS(=O)(=O)N1CC2(C1)[C@@H](c1ccccc1)[C@@H](CO)N2CCC(F)(F)F,/,-1.0,0.5,/,-3.3,/
COc1ccc(CN(C)C[C@H]2OCCCC[C@H](C)Oc3ccc(NS(=O)(=O)c4ccc(C)cc4)cc3C(=O)N([C@H](C)CO)C[C@@H]2C)cc1,/,4.3,-3.0,/,0.2,9.5
C[C@@H]1CN([C@@H](C)CO)C(=O)Cc2cc(NC(=O)c3ccncc3)ccc2O[C@H]1CN(C)S(=O)(=O)c1cccs1,/,-3.2,23.9*,-0.7,0.2,-3.7
Oc1ccccc1-c1cc(-c2ccccc2)no1,-2.2,/,/,93.8*,/,-5.2
COc1cc(/C=C(/C(=O)c2cccs2)c2nc3ccccc3[nH]2)cc(OC)c1O,-7.9,12.9,/,119.5*,/,/
C[C@@H]1CN([C@H](C)CO)C(=O)Cc2cc(NC(=O)Cn3cnnn3)ccc2O[C@@H]1CN(C)Cc1ccc(C(=O)Nc2ccccc2N)cc1,/,3.5,112.3*,/,0.0,/
C[C@H]1CCCCO[C@H](CN(C)S(=O)(=O)c2cccs2)[C@@H](C)CN([C@@H](C)CO)C(=O)c2cc(NC(=O)Nc3ccccc3)ccc2O1,/,-1.4,-6.1,/,-3.2,-3.7
C[C@H]1CN([C@@H](C)CO)C(=O)c2cccc(NC(=O)C3CCCCC3)c2O[C@@H]1CN(C)CC1CC1,/,0.3,-8.7,-10.6,1.6,-1.0
Cc1ccccc1-c1ccc([C@@H]2[C@@H](CO)N3CCCCN(CC4CC4)C[C@H]23)cc1,/,-4.4,52.2*,-4.2,-0.2,49.7
C=CCN1C(=O)[C@]2(O[C@H](CCO)[C@@H]([Si](C)(C)c3ccc(OC)cc3)[C@@H]2C)c2cc(I)ccc21,/,0.7,0.4,/,-5.2,4.9
Cc1ccc(NS(=O)(=O)c2ccc(-n3cccn3)cc2)cc1C,-1.5,-20.0,-4.1,164.1*,1.3,0.2
CCC(C)SCc1nc2ccccc2[nH]1 (stereo not given),1.1,/,/,121.0*,/,/
C[C@@H]1CN([C@H](C)CO)C(=O)c2ccccc2-c2ccccc2CO[C@H]1CN(C)C(=O)Nc1ccc(F)cc1,/,-2.8,4.3,/,1.9,-0.9
O=C(Nc1ccc(S(=O)(=O)Nc2ncccn2)cc1)c1cc([N+](=O)[O-])ccc1Cl,-0.1,-0.9,-1.5,21.0,-0.4,1.5
C[C@H]1CN([C@@H](C)CO)C(=O)c2cc(NC(=O)CCC(F)(F)F)ccc2O[C@H]1CN(C)S(C)(=O)=O,/,-8.1,12.9,-9.2,-0.8,-8.1
C#CCOCCOCCOCCNc1nc(N2CCN(C(=O)CCCCCCCCCCNC(=O)[C@H](CO)n3cc(CCCSC)nn3)CC2)nc(N2CCN(C(=O)CCCCCCCCCCNC(=O)[C@H](CO)n3cc(CCCSC)nn3)CC2)n1,-5.9,1.2,121.4*,15.6,-2.3,-1.6
COc1cc(/C=N/NC(=O)COc2ccccc2[N+](=O)[O-])ccc1OC(=O)c1ccco1,-1.1,-0.3,26.6*,/,2.2,/
SMILES,PDI turbidity,ERp5 block,DENV2 CPE,C2C12 statin,CFTR F508del cor,Cneo AK release
O=C(CSc1nnc(Cn2c(=O)sc3ccccc32)n1-c1ccccc1)NCc1ccco1,/,3.5,5.8,4.0,10.4*,-2.9
O=c1oc2ccccc2c(Nc2ccc(O)cc2)c1[N+](=O)[O-],-9.5,/,/,133.2*,/,-1.3
C[C@H](CO)N1C[C@H](C)[C@H](CN(C)C(=O)Nc2ccc3c(c2)OCO3)Oc2c(NS(=O)(=O)c3ccc(F)cc3)cccc2C1=O,/,-9.0,-8.8,-21.7,1.2,-8.6
C[C@@H]1CCCCO[C@@H](CN(C)C(=O)Nc2ccc(F)cc2)[C@H](C)CN([C@@H](C)CO)C(=O)c2cc(NC(=O)c3ccccc3)ccc2O1,/,0.5,-9.8,/,0.4,52.2
O=C(C[C@H]1CC[C@@H]2[C@H](COC[C@@H](O)CN2C(=O)c2cccnc2)O1)Nc1ccc(-c2ccccc2)cc1,/,/,?,-10.6,1.3,-3.8
C[C@H](CO)N1C[C@H](C)[C@@H](CN(C)CC2CCCCC2)Oc2ccc(NC(=O)Nc3ccc4c(c3)OCO4)cc2CC1=O,/,4.0,29.3*,-13.0,3.1,2.5
Cc1ccccc1-c1ccc2c(c1)O[C@@H](CN(C)C)[C@H](C)CN([C@@H](C)CO)S2(=O)=O,/,4.2,-4.4,-86.5,-4.8,-21.6
C[C@@H]1CN([C@H](C)CO)C(=O)c2cc(NS(C)(=O)=O)ccc2O[C@H]1CN(C)S(=O)(=O)c1ccc(F)cc1,/,-3.0,-5.7,-36.0,-1.3,-3.2
C=CCOc1ccc(CNCCO)cc1OCC,-0.6,-0.7,5.0,1.5,/,-1.0
Cc1cc(NC(=O)CSCC(=O)Nc2nc3ccccc3s2)no1,4.5,0.1,44.9*,-3.4,-1.7,1.0
C[C@@H]1CN([C@H](C)CO)C(=O)c2cc(NC(=O)Cc3ccccc3)ccc2O[C@@H](C)CCCCO[C@H]1CN(C)Cc1ccncc1,/,-0.6,-2.3,9.8,0.7,-2.8
Cc1ccccc1CNc1nc(N)n(-c2ccccc2)n1,1.0,3.4,-0.3,0.0,2.2,0.7
CC(C)(C)S(=O)N1Cc2cc(C(=O)NCc3ccc4c(c3)OCO4)nc(-c3cccc(-c4cccc(F)c4)c3)c2[C@@H]1CCO (stereo not given in full),/,4.6,23.9*,/,1.1,/
COc1ccc(S(=O)(=O)Nc2cccc3c2O[C@@H](CN(C)Cc2ccccc2)[C@@H](C)CN([C@H](C)CO)C3=O)cc1,/,2.2,11.0,0.3,2.8,-4.4
COC(=O)c1ccc(/C=C2/SC(=S)N(CCC(=O)N3CCOCC3)C2=O)cc1,-3.3,-9.0,?,71.2*,-0.9,5.1
C[C@H](CO)N1C[C@H](C)[C@@H](CN(C)C(=O)CN(C)C)Oc2cc(C3=CCCCC3)ccc2S1(=O)=O,/,0.1,6.7,8.5,-0.7,-1.2
Cc1cc(C(=O)Nc2cccc3c2O[C@@H](CN(C)S(=O)(=O)c2ccc(Cl)cc2)[C@@H](C)CN([C@@H](C)CO)C3=O)n(C)n1,/,26.0*,-5.6,-22.5,1.1,0.9
O=C(Nc1ccccc1)c1ccccc1CSc1ccccc1,-5.8,-7.9,43.8*,-7.6,1.1,0.8
